Screening results as filed in PubChem.
ZTA counter: ZTA (EBV) inhibition in EBNA-1 counter-screen. 0.15% of 320,000 active. ZTA-DNA binding, fluorescence polarization. inhibition, % at 11 µM. P03206; in the data active means inhibition above about 33%
Target sequence (P03206 whole entry, looked up): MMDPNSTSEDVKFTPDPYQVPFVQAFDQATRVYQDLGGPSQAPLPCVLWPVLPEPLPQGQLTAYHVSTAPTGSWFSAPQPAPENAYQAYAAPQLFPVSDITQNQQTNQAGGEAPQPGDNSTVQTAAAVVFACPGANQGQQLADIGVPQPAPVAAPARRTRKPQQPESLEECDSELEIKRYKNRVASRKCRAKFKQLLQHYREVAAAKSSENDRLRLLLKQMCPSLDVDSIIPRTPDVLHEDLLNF
EBNA-1 inhibitor: blocks EBNA-1 binding to DNA; 0.34% of 300,000 active; AID 1950; inhibition, % at 14.8 µM; EBNA-1 DNA binding, fluorescence polarization; in the data active means inhibition above about 28%
DNA FID counter: displaces DNA intercalator in HCV helicase counter-screen; 0.17% of 290,000 active; DNA fluorescent intercalator displacement, fluorescence; inhibition, % at 7.9 µM; AID 1845; in the data active means inhibition above about 37%;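 further: 0% = vehicle and 100% = reference compound; higher means more ethidium bromide displaced from hairpin DNA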
GPR7 antag: blocks human GPR7 receptor signaling. 1.1% of 290,000 active. inhibition, % at 4.4 µM. GPR7-expressing cells, fluorescence antagonist assay. AID 1861; in the data active means inhibition above about 16%, passing the limit was not always enough;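 further: cells stimulated with the agonist NPW; 0% = agonist with vehicle and 100% = vehicle without agonist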
Target sequence (P48145 whole entry, looked up): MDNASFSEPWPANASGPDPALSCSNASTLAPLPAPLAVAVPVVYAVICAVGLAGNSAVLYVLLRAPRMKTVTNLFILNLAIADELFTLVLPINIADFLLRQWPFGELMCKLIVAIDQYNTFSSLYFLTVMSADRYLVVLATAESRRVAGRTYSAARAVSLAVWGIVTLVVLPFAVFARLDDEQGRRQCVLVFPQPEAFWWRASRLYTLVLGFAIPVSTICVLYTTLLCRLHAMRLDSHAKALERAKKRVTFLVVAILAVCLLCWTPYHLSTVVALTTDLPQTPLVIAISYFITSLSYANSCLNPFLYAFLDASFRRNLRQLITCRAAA
NS3 helicase inh: inhibitors of Hepatitis C virus NS3 helicase; NS3 helicase DNA unwinding, Cy5 molecular beacon fluorescence; inhibition, % at 10.9 µM; 0.56% of 290,000 active;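 active means inhibition above the mean of all tested compounds plus 3 SD, set per campaign, cut at about 35% in these data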;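 further: 0% = DMSO wells and 100% = thioflavine S control wells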
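System: HCV NS3 helicase fragment; control set: DMSO and thioflavine S; technique: Cy5 fluorescence at 0 and 60 min, beacon hairpin quenching; reagent: beacon DNA duplex substrate plus ATP; replicates: singlicate; schedule: 1 h reaction at 25 °C, ATP-initiated; medium: MOPS buffer pH 6.5 with MgCl2, DTT, Tween20, BSA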
GPR7 antag conf: confirmation of human GPR7 antagonists. inhibition, % at 4.4 µM. AID 1952. shares compounds with GPR7 antag. 52% of 2,400 active. GPR7-expressing cells, calcium fluorescence antagonist mode; in the data active means inhibition above about 24%;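 further: stimulated with the GPR7 agonist NPW; 0% = agonist plus vehicle and 100% = vehicle alone without agonist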
MCHR1 antagonist: counter-screen for GPR7 antagonists: antagonists of human MCHR1 | shares compounds with GPR7 antag | 62% of 2,400 active | MCHR1-expressing cells, fluorescence antagonist assay | inhibition, % at 4.4 µM; in the data active means inhibition above about 22%;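 further: 0% = vehicle with agonist and 100% = vehicle without agonist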
An asterisk follows results filed as active. Shown are actives, neighbours in structure and some others; about 2% of the full set was active somewhere.

What do the screens show for `Cc1ccc(C(=O)C2CCN(CC(=O)NC3CCCC3)CC2)cc1`?
ZTA counter: 4; EBNA-1 inhibitor: -2; DNA FID counter: -9; GPR7 antag: -1; NS3 helicase inh: 2

What do the screens show for `COCCCNC(=O)Cc1ccc(S(=O)(=O)N2CCOCC2)s1`?
ZTA counter: 10

How did Cc1cc2nc(-c3ccc(SCc4ccc(C#N)cc4)nc3)[nH]c2cc1C do in these assays?
ZTA counter: 1; EBNA-1 inhibitor: -6; DNA FID counter: -7; GPR7 antag: 33*; NS3 helicase inh: -23; GPR7 antag conf: 55*; MCHR1 antagonist: 66*

Results for CC(C)Oc1ccc(C(CCN)C2CCCCC2)cc1 (stereo unspecified) ?
ZTA counter: 5; EBNA-1 inhibitor: 10; DNA FID counter: 21; GPR7 antag: 55*; NS3 helicase inh: -76; GPR7 antag conf: 49*; MCHR1 antagonist: 67*

What do the screens show for `CCC(C)(C(=O)NC1CCCCC1)N(Cc1ccco1)C(=O)Cc1cccs1` (stereo unspecified)?
ZTA counter: 6; EBNA-1 inhibitor: 2; DNA FID counter: -22; GPR7 antag: 40*; NS3 helicase inh: 5; GPR7 antag conf: 50*; MCHR1 antagonist: 27*

What do the screens show for `CN1CCN(C(c2ccc(C(F)(F)F)cc2)c2cc(Cl)c3cccnc3c2O)CC1` (stereo unspecified)?
ZTA counter: -10; EBNA-1 inhibitor: -7; DNA FID counter: -2; GPR7 antag: -8; NS3 helicase inh: -40

Results for COc1ccc(C2CC(c3cccc(OC)c3)n3nc(N)nc3N2)cc1 (stereo unspecified) ?
ZTA counter: 2; EBNA-1 inhibitor: -8; DNA FID counter: -25; GPR7 antag: 39*; NS3 helicase inh: -5; GPR7 antag conf: -3; MCHR1 antagonist: -9

What do the screens show for `CCS(=O)(=O)c1nc(S(=O)(=O)c2ccc(C)cc2)c(N2CCC(C)CC2)s1`?
ZTA counter: 0; EBNA-1 inhibitor: -22; DNA FID counter: -41; GPR7 antag: 22*; NS3 helicase inh: -7; GPR7 antag conf: 15; MCHR1 antagonist: 49*

Results for Cc1nc(-c2ccc(S(=O)(=O)N3CCOCC3)cc2)cs1 ?
ZTA counter: 4; EBNA-1 inhibitor: 1; DNA FID counter: -12; GPR7 antag: 27*; NS3 helicase inh: 12; GPR7 antag conf: -7; MCHR1 antagonist: 16

What do the screens show for `CC(C)CN1CCN=C1Nc1ccccc1`?
ZTA counter: 5; EBNA-1 inhibitor: 7; DNA FID counter: -5; GPR7 antag: -10; NS3 helicase inh: 18

What do the screens show for `CN1CCC(Oc2ccccc2Sc2ccc(C(F)(F)F)cc2)CC1`?
ZTA counter: 4; EBNA-1 inhibitor: -5; DNA FID counter: 27; GPR7 antag: 27*; NS3 helicase inh: -67; GPR7 antag conf: 30*; MCHR1 antagonist: 64*

Results for O=C(CSc1ccccc1)Nc1ccc2c(c1)C(=O)NC2=O ?
ZTA counter: 4; EBNA-1 inhibitor: 0; DNA FID counter: -1; GPR7 antag: 27*; NS3 helicase inh: -5; GPR7 antag conf: 37*; MCHR1 antagonist: 36*

How did COC(=O)C1=C(C)N(Cc2ccccc2)C(=NCc2ccccc2)N[C@H]1c1cccc(F)c1 do in these assays?
ZTA counter: -11; EBNA-1 inhibitor: 1; DNA FID counter: 30; GPR7 antag: 51*; NS3 helicase inh: -144; GPR7 antag conf: 55*; MCHR1 antagonist: 59*

Results for CCOC(=O)c1ccc(NC(=O)Nc2ccc(F)cc2)cc1 ?
ZTA counter: 7; EBNA-1 inhibitor: 2; DNA FID counter: 4; GPR7 antag: 23*; NS3 helicase inh: 4; GPR7 antag conf: 47*; MCHR1 antagonist: 55*

What do the screens show for `CC(C)C(=O)Nc1ccc(NC(=O)CCc2ccccc2)cn1`?
ZTA counter: 4; EBNA-1 inhibitor: 8; DNA FID counter: -8; GPR7 antag: 23*; NS3 helicase inh: 2; GPR7 antag conf: 5; MCHR1 antagonist: 2

Results for Clc1ccc(Cn2ncc3c(N4CCCC4)ncnc32)cc1 ?
ZTA counter: 9; EBNA-1 inhibitor: -6; DNA FID counter: -19; GPR7 antag: 25*; NS3 helicase inh: 0; GPR7 antag conf: 19; MCHR1 antagonist: 7

What do the screens show for `CCCCOc1ccc(C(=O)Nc2cccc(-n3cnnn3)c2)cc1OC`?
ZTA counter: 7; EBNA-1 inhibitor: 2; DNA FID counter: -33; GPR7 antag: -8; NS3 helicase inh: -2

How did COc1ccc(-c2[nH]c(-c3ccc(C)cc3)nc2SCC(=O)Nc2nccs2)cc1 do in these assays?
ZTA counter: 0; EBNA-1 inhibitor: -8; DNA FID counter: 3; GPR7 antag: 2; NS3 helicase inh: 6

Results for COC(=O)c1ccc(COc2cccc3c2CCN(Cc2cccc(C)c2)C3=O)o1 ?
ZTA counter: -3; EBNA-1 inhibitor: 0; DNA FID counter: -29; GPR7 antag: 22*; NS3 helicase inh: -24; GPR7 antag conf: 43*; MCHR1 antagonist: 70*

Results for COCCN(C(=O)COC(=O)COc1ccc(Cl)c(C)c1)c1c(N)n(Cc2ccccc2)c(=O)[nH]c1=O ?
ZTA counter: 5; EBNA-1 inhibitor: -3; DNA FID counter: -35; GPR7 antag: 24; NS3 helicase inh: -11

How did COc1ccc(N(C(=O)c2ccco2)C(C(=O)NC2CCCC2)c2ccc(OC)c(OC)c2)cc1 (stereo unspecified) do in these assays?
ZTA counter: 14; EBNA-1 inhibitor: 4; DNA FID counter: -33; GPR7 antag: -3; NS3 helicase inh: -2

How did Cc1nc(C)c(C(=O)Nc2ccccc2)s1 do in these assays?
ZTA counter: 1; EBNA-1 inhibitor: 3; DNA FID counter: 2; GPR7 antag: 22*; NS3 helicase inh: 2; GPR7 antag conf: 3; MCHR1 antagonist: -5

What do the screens show for `CN(CC(=O)NCc1cccnc1)S(=O)(=O)c1ccc(F)cc1`?
ZTA counter: 2; EBNA-1 inhibitor: 2; DNA FID counter: -4; GPR7 antag: -17; NS3 helicase inh: -3

Results for Cc1cc(NC(=O)CSc2ccc(Cl)cc2)no1 ?
ZTA counter: -12; EBNA-1 inhibitor: -2; DNA FID counter: 3; GPR7 antag: 0; NS3 helicase inh: 2

How did O=C(CSc1nnc(Cc2cccs2)n1Cc1ccco1)Nc1ccc(Cl)cc1Cl do in these assays?
ZTA counter: -7; EBNA-1 inhibitor: -6; DNA FID counter: -27; GPR7 antag: 28*; NS3 helicase inh: 17; GPR7 antag conf: 31*; MCHR1 antagonist: 34*

What do the screens show for `Cc1ccc(N(C(=O)c2csnn2)C(C(=O)NC2CCCCC2)c2ccccn2)cc1C` (stereo unspecified)?
ZTA counter: -7; EBNA-1 inhibitor: 7; DNA FID counter: -40; GPR7 antag: -4; NS3 helicase inh: 5
